In ChEMBL document CHEMBL1144601, “Synthesis and antiproliferative properties of N3/8-disubstituted 3,8-diazabicyclo[3.2.1]octane analogues of 3,8-bis[2-(3,4,5-trimethoxyphenyl)pyridin-4-yl]methyl-piperazine” (Eur J Med Chem, 2007):
Calls of active or inactive are those of the source. The rule behind the calls is not given here.

Tests used:
CCRF-CEM = test: Antiproliferative activity against human CCRF-CEM cells by MTT assay; type: functional, cell-based
Summary of the method: (§1)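 Exponentially growing cells resuspended in growth medium with serial drug dilutions; viability read by MTT after 96 h at 37 °C, with untreated controls allowed at least three rounds of multiplication. IC50 is the concentration cutting proliferation by 50%, mean ± SD of three independent determinations. Haematological lines were grown in RPMI-1640 with 10% FCS and antibiotics. Solid-tumour lines were grown in their own media with 10% FCS.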

WIL2-NS = test: Antiproliferative activity against human WIL-2NS cells by MTT assay; type: functional, cell-based; summary of the method: as §1
CCRF-SB = test: Antiproliferative activity against human CCRF-SB cells by MTT assay; type: functional, cell-based; summary of the method: as §1
[1] = Antiproliferative activity against human CRL7065 cells by MTT assay; type: functional, cell-based; conditions: CRL-7065; summary of the method: as §1
SK-MEL-28 = test: Antiproliferative activity against human SK-MEL-28 cells by MTT assay; type: functional, cell-based; summary of the method: as §1
MCF7 [2] = test: Antiproliferative activity against human MCF7 cells by MTT assay; type: functional, cell-based; summary of the method: as §1
SK-MES-1 = test: Antiproliferative activity against human SKMES1 cells by MTT assay; type: functional, cell-based; summary of the method: as §1
HepG2 = test: Antiproliferative activity against human HepG2 cells by MTT assay; type: functional, cell-based; summary of the method: as §1
DU-145 = test: Antiproliferative activity against human DU145 cells by MTT assay; type: functional, cell-based; summary of the method: as §1
MT4 = test: Antiproliferative activity against human MT4 cells by MTT assay; type: functional, cell-based; summary of the method: as §1
MCF7 [3] = test: Induction of apoptosis in human MCF7 cells up to 50 uM after 24 hrs by propidium iodide satining assay; type: functional, cell-based
Summary of the method: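 MCF-7 cells treated at 10–50 µM for 24 h were washed in PBS. They were resuspended in 0.1% sodium citrate, 0.1% Triton X-100 and 50 µg/mL propidium iodide, then kept 30 min at 4 °C in the dark. Nuclei were read by flow cytometry on a log scale with debris gated out. The % hypodiploid nuclei is from three experiments in triplicate.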

MCF7 [4] = test: Cell cycle arrest in MCF7 cells by accumulation at GO/G1 phase at 10 uM after 24hrs; type: functional, Homo sapiens
Summary of the method: (§2)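 MCF-7 cells grown in DMEM with 2 mM L-glutamine and 10% heat-inactivated FBS, seeded at 5×10^5 cells/well. After 24 h they were exposed to compound at 10 µM for 24 h. Cells plus supernatant were collected, stained with Nicoletti reagent and DNA content read by flow cytometry (FL2, linear amplification). Phase distribution was modelled from the histograms.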

MCF7 [5] = test: Cell cycle arrest in MCF7 cells by accumulation at S phase at 10 uM after 24 hrs; type: functional, Homo sapiens; summary of the method: as §2
MCF7 [6] = test: Cell cycle arrest in MCF7 cells by accumulation at G2/M phase at 10 uM after 24 hrs; type: functional, Homo sapiens; summary of the method: as §2
MCF7 [7] = test: Increase in p21/WAF1 expression level in MCF7 cells at 10 uM after 24 hrs; type: functional, cell-based; conditions: Homo sapiens, TDE = time-dependent effect
Summary of the method: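 MCF-7 cells plated at 5×10^5 per 6-cm plate the day before were treated at 10 µM for various times. Lysates were made by freeze-thaw in Tris-HCl buffer with protease and phosphatase inhibitors. 30 µg protein was run on 10% SDS-PAGE and transferred to nitrocellulose. Blots were probed overnight at 4 °C with anti-p21 monoclonal (1:200), then a secondary antibody, and detected by ECL; three experiments.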

| SMILES | IC50 (CCRF-CEM) [µM] | IC50 (CCRF-SB) [µM] | IC50 (SK-MEL-28) [µM] | IC50 (MCF7 [2]) [µM] | IC50 (SK-MES-1) [µM] | IC50 (HepG2) [µM] | IC50 (DU-145) [µM] | IC50 (WIL2-NS) [µM] | IC50 [1] [µM] | IC50 (MT4) [µM] | Activity (MCF7 [3]) | Activity (MCF7 [4]) [%] | Activity (MCF7 [5]) [%] | Activity (MCF7 [6]) [%] | Activity (MCF7 [7]) |
| --- | --- | --- | --- | --- | --- | --- | --- | --- | --- | --- | --- | --- | --- | --- | --- |
| c1ccc(-c2cccc(CN3CC4CCC(C3)N4Cc3cccc(-c4ccccc4)c3)c2)cc1 | 12 | 10 | 15 | 25 | 10 | 38 | 14 | 12 | 41 | – | – | – | – | – | – |
| c1ccc(-c2cc(CN3CC4CCC(C3)N4Cc3ccnc(-c4ccccc4)c3)ccn2)cc1 | 8 | 11 | 8 | 9 | 11 | 11 | 8 | 15 | > 100 | 19 | – | – | – | – | – |
| COc1cccc(-c2cc(CN3CC4CCC(C3)N4Cc3ccnc(-c4cccc(OC)c4)c3)ccn2)c1 | 11 | 12 | 8 | 15 | 8 | 15 | 9 | 13 | > 100 | – | – | – | – | – | – |
| O=[N+]([O-])c1cccc(-c2cc(CN3CC4CCC(C3)N4Cc3ccnc(-c4cccc([N+](=O)[O-])c4)c3)ccn2)c1 | 36 | 27 | 31 | 68 | 30 | 41 | 85 | 63 | > 100 | – | – | – | – | – | – |
| c1ccc2c(CN3CC4CCC(C3)N4Cc3cccc4ccccc34)cccc2c1 | 8 | 7 | 13 | 11 | 17 | 18 | 80 | 7 | 20 | – | – | – | – | – | – |
| c1ccc(CN2CC3CCC(C2)N3Cc2ccccc2)cc1 | 46 | 81 | > 100 | > 100 | > 100 | > 100 | > 100 | 60 | > 100 | > 100 | – | – | – | – | – |
| Cc1cccc(-c2cc(CN3CC4CCC(C3)N4Cc3ccnc(-c4cccc(C)c4)c3)ccn2)c1 | 18 | 18 | 15 | 24 | 18 | 41 | 34 | 25 | > 100 | > 100 | – | – | – | – | – |
| c1ccc2c(c1)ccc1c(CN3CC4CCC(C3)N4Cc3cccc4c3ccc3ccccc34)cccc12 | 6 | 9 | 30 | 54 | 40 | 50 | 41 | 6 | 69 | – | – | – | – | – | – |
| c1ccc(CN2CC3CCC(C2)N3)cc1 | > 100 | > 100 | > 100 | > 100 | > 100 | > 100 | > 100 | > 100 | > 100 | > 100 | – | – | – | – | – |
| O=C1C2CCC(N2)C(=O)N1Cc1ccccc1 | 85 | 88 | 96 | 86 | 81 | 92 | 87 | > 100 | > 100 | > 100 | – | – | – | – | – |
| Sc1ncnc2nc[nH]c12 [MERCAPTOPURINE ANHYDROUS] | 1 | 1 | 15 | 3 | 58 | 8 | 2 | 3 | > 100 | 0.1 | – | – | – | – | – |
| CC(=O)Nc1cccc(-c2cc(CN3CC4CCC(C3)N4Cc3ccnc(-c4cccc(NC(C)=O)c4)c3)ccn2)c1 | 16 | 17 | 34 | 23 | 33 | 43 | 24 | 25 | > 100 | > 100 | – | – | – | – | – |
| COc1cc(-c2cc(CN3CC4CCC(C3)N4Cc3ccnc(-c4cc(OC)c(OC)c(OC)c4)c3)ccn2)cc(OC)c1OC | 2 | 3 | 4 | 5 | 10 | 8 | 14 | 3 | > 100 | 2 | inactive | 87 | 4.6 | 7.5 | tde |
| CC[C@@]1(O)C(=O)OCc2c1cc1n(c2=O)Cc2cc3ccccc3nc2-1 [CAMPTOTHECIN] | 0.003 | 0.003 | 0.04 | 0.04 | 0.01 | 0.03 | 0.01 | 0.005 | 0.5 | 0.004 | – | – | – | – | – |
| c1ccc(-c2ccc(CN3CC4CCC(C3)N4Cc3ccc(-c4ccccc4)cc3)cc2)cc1 | 7 | 6 | 6 | 84 | 43 | 45 | 7 | 11 | > 100 | > 100 | – | – | – | – | – |

Further lines, with some results ahead:

| IC50 (CCRF-CEM) [µM] | IC50 (CCRF-SB) [µM] | IC50 (SK-MEL-28) [µM] | IC50 (MCF7 [2]) [µM] | IC50 (SK-MES-1) [µM] | IC50 (HepG2) [µM] | IC50 (DU-145) [µM] | SMILES | IC50 (WIL2-NS) [µM] | IC50 [1] [µM] | IC50 (MT4) [µM] | Activity (MCF7 [3]) | Activity (MCF7 [4]) [%] | Activity (MCF7 [5]) [%] | Activity (MCF7 [6]) [%] | Activity (MCF7 [7]) |
| --- | --- | --- | --- | --- | --- | --- | --- | --- | --- | --- | --- | --- | --- | --- | --- |
| 7 | 13 | 10 | 10 | 12 | 9 | 9 | Clc1ccc(-c2cc(CN3CC4CCC(C3)N4Cc3ccnc(-c4ccc(Cl)cc4)c3)ccn2)cc1 | 29 | > 100 | – | – | – | – | – | – |
| 14 | 16 | > 100 | > 100 | > 100 | > 100 | > 100 | Oc1cccc(-c2cc(CN3CC4CCC(C3)N4Cc3ccnc(-c4cccc(O)c4)c3)ccn2)c1 | 28 | > 100 | – | – | – | – | – | – |
| 19 | 25 | 20 | 43 | 22 | 30 | 42 | CC(=O)Nc1ccc(-c2cc(CN3CC4CCC(C3)N4Cc3ccnc(-c4ccc(NC(C)=O)cc4)c3)ccn2)cc1 | 30 | > 100 | 18 | – | – | – | – | – |
| 8 | 12 | 7 | 7 | 8 | 7 | 7 | Cc1ccc(-c2cc(CN3CC4CCC(C3)N4Cc3ccnc(-c4ccc(C)cc4)c3)ccn2)cc1 | 26 | > 100 | – | – | – | – | – | – |
| 15 | 12 | 19 | 25 | 23 | 13 | 15 | Oc1ccc(-c2cc(CN3CC4CCC(C3)N4Cc3ccnc(-c4ccc(O)cc4)c3)ccn2)cc1 | 18 | 80 | – | – | – | – | – | – |
| 3 | 5 | 2 | 6 | 3 | 3 | 2 | COc1ccc(-c2cc(CN3CC4CCC(C3)N4Cc3ccnc(-c4ccc(OC)cc4)c3)ccn2)cc1 | 6 | > 100 | 4 | – | – | – | – | – |
| 91 | > 100 | > 100 | > 100 | > 100 | > 100 | > 100 | O=[N+]([O-])c1ccc(-c2cc(CN3CC4CCC(C3)N4Cc3ccnc(-c4ccc([N+](=O)[O-])cc4)c3)ccn2)cc1 | > 100 | > 100 | – | – | – | – | – | – |
